# Article PMC3738144 (British Journal of Cancer, 2013)
# Tests used:
# [1] = Plasma pharmacokinetics of lenvatinib, carboplatin and paclitaxel; assay type: in vivo; settings: human
# [2] = tested on: patients with stage IIIB/IV NSCLC; assay type: in vivo, human
# [3] = tested on: patients with stage IIIB/IV NSCLC; assay: Safety assessment: adverse events graded by CTCAE version 3.0; assay type: in vivo, human
# [4] = tested on: NSCLC (stage IIIB/IV) target lesions; assay: Antitumor activity by RECIST version 1.0; assay type: in vivo, human
# How it was run: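 Chemotherapy-naïve stage IIIB/IV NSCLC patients (20–74 y, ECOG 0–1, ≥1 measurable lesion) took oral test compound continuously BID. […] Investigators assessed tumours by RECIST 1.0 every two cycles. PFS ran from treatment start to PD or death (Kaplan–Meier).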
# [5] = tested on: plasma angiogenic proteins and cytokines; assay: Plasma biomarker; assay type: in vivo, human; settings: median (minimum–maximum), lenvatinib with carboplatin/paclitaxel
# [6] = 4 mg BID (n=22) with carboplatin/paclitaxel
# [7] = 4 mg level (22 patients) with carboplatin/paclitaxel
# [8] = 6 mg BID (n=6) with carboplatin/paclitaxel
smiles,measurement,setting,value
"CC(=O)O[C@H]1C(=O)[C@@]2(C)[C@H]([C@H](OC(=O)c3ccccc3)[C@]3(O)C[C@H](OC(=O)[C@H](O)[C@@H](NC(=O)c4ccccc4)c4ccccc4)C(C)=C1C3(C)C)[C@]1(OC(C)=O)CO[C@@H]1C[C@@H]2O [Paclitaxel, reference compound]",clearance,"[1]; intravenous, CL, paclitaxel 200 mg m^−2, with lenvatinib 4 mg BID (n=6), mean±s.d.",240 mL/min
same,Vd,"[1]; intravenous, Vss, paclitaxel 200 mg m^−2, with lenvatinib 4 mg BID (n=6), mean±s.d.",69.1 ± 27.7 L
same,half-life,"[1]; intravenous, t1/2, paclitaxel 200 mg m^−2, with lenvatinib 4 mg BID (n=6), mean±s.d.",6.65 ± 0.39 h
"COc1cc2nccc(Oc3ccc(NC(=O)NC4CC4)c(Cl)c3)c2cc1C(N)=O [lenvatinib, Lenvatinib]",dose-limiting toxicities (DLTs),"[2]; 4 mg BID (n=6), dose-finding cohort",No DLTs
same,maximum tolerated dose (MTD) of lenvatinib,"[2]; oral, with carboplatin (AUC 6)/paclitaxel (200 mg m^−2) day 1 every 3 weeks, advanced NSCLC",4 mg BID
same,patients with a treatment-related serious AE,[3]; 4 mg BID,7 n
same,"Anaemia Grade 3, treatment-related adverse event",[3]; [6],3 (14) n (%)
same,"Anaemia Grade 4, treatment-related adverse event",[3]; [6],0 n (%)
same,"Anal abscess Grade 3, treatment-related adverse event",[3]; [6],1 (5) n (%)
same,"Anal abscess Grade 4, treatment-related adverse event",[3]; [6],0 n (%)
same,"Decreased appetite Grade 3, treatment-related adverse event",[3]; [6],1 (5) n (%)
same,"Decreased appetite Grade 4, treatment-related adverse event",[3]; [6],0 n (%)
same,"Diarrhoea Grade 3, treatment-related adverse event",[3]; [6],1 (5) n (%)
same,"Diarrhoea Grade 4, treatment-related adverse event",[3]; [6],0 n (%)
same,"Febrile neutropenia Grade 3, treatment-related adverse event",[3]; [6],5 (23) n (%)
same,"Febrile neutropenia Grade 4, treatment-related adverse event",[3]; [6],0 n (%)
same,"Gingival infection Grade 3, treatment-related adverse event",[3]; [6],1 (5) n (%)
same,"Gingival infection Grade 4, treatment-related adverse event",[3]; [6],0 n (%)
same,"Hypertension Grade 3, treatment-related adverse event",[3]; [6],8 (36) n (%)
same,"Hypertension Grade 4, treatment-related adverse event",[3]; [6],0 n (%)
same,"Hypocalcemia Grade 3, treatment-related adverse event",[3]; [6],1 (5) n (%)
same,"Hypocalcemia Grade 4, treatment-related adverse event",[3]; [6],0 n (%)
same,"Hyponatremia Grade 3, treatment-related adverse event",[3]; [6],1 (5) n (%)
same,"Hyponatremia Grade 4, treatment-related adverse event",[3]; [6],0 n (%)
same,"Leukopenia Grade 3, treatment-related adverse event",[3]; [6],10 (46) n (%)
same,"Leukopenia Grade 4, treatment-related adverse event",[3]; [6],1 (5) n (%)
same,"Lymphopenia Grade 3, treatment-related adverse event",[3]; [6],1 (5) n (%)
same,"Lymphopenia Grade 4, treatment-related adverse event",[3]; [6],0 n (%)
same,"Nausea Grade 3, treatment-related adverse event",[3]; [6],1 (5) n (%)
same,"Nausea Grade 4, treatment-related adverse event",[3]; [6],0 n (%)
same,"Neurogenic bladder Grade 3, treatment-related adverse event",[3]; [6],1 (5) n (%)
same,"Neurogenic bladder Grade 4, treatment-related adverse event",[3]; [6],0 n (%)
same,"Neutropenia Grade 3, treatment-related adverse event",[3]; [6],0 n (%)
same,"Neutropenia Grade 4, treatment-related adverse event",[3]; [6],21 (95) n (%)
same,"Peripheral sensory neuropathy Grade 3, treatment-related adverse event",[3]; [6],1 (5) n (%)
same,"Peripheral sensory neuropathy Grade 4, treatment-related adverse event",[3]; [6],0 n (%)
same,"Pneumonia Grade 3, treatment-related adverse event",[3]; [6],1 (5) n (%)
same,"Pneumonia Grade 4, treatment-related adverse event",[3]; [6],0 n (%)
same,"Proteinuria Grade 3, treatment-related adverse event",[3]; [6],2 (9) n (%)
same,"Proteinuria Grade 4, treatment-related adverse event",[3]; [6],0 n (%)
same,"Pyelonephritis Grade 3, treatment-related adverse event",[3]; [6],1 (5) n (%)
same,"Pyelonephritis Grade 4, treatment-related adverse event",[3]; [6],0 n (%)
same,"Syncope Grade 3, treatment-related adverse event",[3]; [6],0 n (%)
same,"Syncope Grade 4, treatment-related adverse event",[3]; [6],0 n (%)
same,"Thrombocytopenia Grade 3, treatment-related adverse event",[3]; [6],4 (18) n (%)
same,"Thrombocytopenia Grade 4, treatment-related adverse event",[3]; [6],2 (9) n (%)
same,"Thrombosis Grade 3, treatment-related adverse event",[3]; [6],1 (5) n (%)
same,"Thrombosis Grade 4, treatment-related adverse event",[3]; [6],0 n (%)
same,"Vomiting Grade 3, treatment-related adverse event",[3]; [6],1 (5) n (%)
same,"Vomiting Grade 4, treatment-related adverse event",[3]; [6],0 n (%)
same,"Weight decreased Grade 3, treatment-related adverse event",[3]; [6],1 (5) n (%)
same,"Weight decreased Grade 4, treatment-related adverse event",[3]; [6],0 n (%)
same,alopecia incidence (all grades),[3]; [7],95%
same,arthralgia incidence (all grades),[3]; [7],95%
same,grade 3 or 4 febrile neutropenia,[3]; [7],23%
same,grade 3 or 4 hypertension,[3]; [7],36%
same,grade 3 or 4 leukopenia,[3]; [7],50%
same,grade 3 or 4 neutropenia,[3]; [7],95%
same,grade 3 or 4 thrombocytopenia,[3]; [7],27%
same,leukopenia incidence (all grades),[3]; [7],95%
same,neutropenia incidence (all grades),[3]; [7],95%
same,peripheral sensory neuropathy incidence (all grades),[3]; [7],95%
same,patients with a treatment-related serious AE,[3]; 6 mg BID,2 n
same,"Anaemia Grade 3, treatment-related adverse event",[3]; [8],0 n (%)
same,"Anaemia Grade 4, treatment-related adverse event",[3]; [8],0 n (%)
same,"Anal abscess Grade 3, treatment-related adverse event",[3]; [8],0 n (%)
same,"Anal abscess Grade 4, treatment-related adverse event",[3]; [8],0 n (%)
same,"Decreased appetite Grade 3, treatment-related adverse event",[3]; [8],0 n (%)
same,"Decreased appetite Grade 4, treatment-related adverse event",[3]; [8],0 n (%)
same,"Diarrhoea Grade 3, treatment-related adverse event",[3]; [8],0 n (%)
same,"Diarrhoea Grade 4, treatment-related adverse event",[3]; [8],0 n (%)
same,"Febrile neutropenia Grade 3, treatment-related adverse event",[3]; [8],1 (17) n (%)
same,"Febrile neutropenia Grade 4, treatment-related adverse event",[3]; [8],0 n (%)
same,"Gingival infection Grade 3, treatment-related adverse event",[3]; [8],1 (17) n (%)
same,"Gingival infection Grade 4, treatment-related adverse event",[3]; [8],0 n (%)
same,"Hypertension Grade 3, treatment-related adverse event",[3]; [8],4 (67) n (%)
same,"Hypertension Grade 4, treatment-related adverse event",[3]; [8],0 n (%)
same,"Hypocalcemia Grade 3, treatment-related adverse event",[3]; [8],0 n (%)
same,"Hypocalcemia Grade 4, treatment-related adverse event",[3]; [8],0 n (%)
same,"Hyponatremia Grade 3, treatment-related adverse event",[3]; [8],0 n (%)
same,"Hyponatremia Grade 4, treatment-related adverse event",[3]; [8],0 n (%)
same,"Leukopenia Grade 3, treatment-related adverse event",[3]; [8],2 (33) n (%)
same,"Leukopenia Grade 4, treatment-related adverse event",[3]; [8],1 (17) n (%)
same,"Lymphopenia Grade 3, treatment-related adverse event",[3]; [8],0 n (%)
same,"Lymphopenia Grade 4, treatment-related adverse event",[3]; [8],0 n (%)
same,"Nausea Grade 3, treatment-related adverse event",[3]; [8],0 n (%)
same,"Nausea Grade 4, treatment-related adverse event",[3]; [8],0 n (%)
same,"Neurogenic bladder Grade 3, treatment-related adverse event",[3]; [8],0 n (%)
same,"Neurogenic bladder Grade 4, treatment-related adverse event",[3]; [8],0 n (%)
same,"Neutropenia Grade 3, treatment-related adverse event",[3]; [8],0 n (%)
same,"Neutropenia Grade 4, treatment-related adverse event",[3]; [8],5 (83) n (%)
same,"Peripheral sensory neuropathy Grade 3, treatment-related adverse event",[3]; [8],0 n (%)
same,"Peripheral sensory neuropathy Grade 4, treatment-related adverse event",[3]; [8],0 n (%)
same,"Pneumonia Grade 3, treatment-related adverse event",[3]; [8],2 (33) n (%)
same,"Pneumonia Grade 4, treatment-related adverse event",[3]; [8],0 n (%)
same,"Proteinuria Grade 3, treatment-related adverse event",[3]; [8],0 n (%)
same,"Proteinuria Grade 4, treatment-related adverse event",[3]; [8],0 n (%)
same,"Pyelonephritis Grade 3, treatment-related adverse event",[3]; [8],0 n (%)
same,"Pyelonephritis Grade 4, treatment-related adverse event",[3]; [8],0 n (%)
same,"Syncope Grade 3, treatment-related adverse event",[3]; [8],1 (17) n (%)
same,"Syncope Grade 4, treatment-related adverse event",[3]; [8],0 n (%)
same,"Thrombocytopenia Grade 3, treatment-related adverse event",[3]; [8],0 n (%)
same,"Thrombocytopenia Grade 4, treatment-related adverse event",[3]; [8],0 n (%)
same,"Thrombosis Grade 3, treatment-related adverse event",[3]; [8],0 n (%)
same,"Thrombosis Grade 4, treatment-related adverse event",[3]; [8],0 n (%)
same,"Vomiting Grade 3, treatment-related adverse event",[3]; [8],0 n (%)
same,"Vomiting Grade 4, treatment-related adverse event",[3]; [8],0 n (%)
same,"Weight decreased Grade 3, treatment-related adverse event",[3]; [8],0 n (%)
same,"Weight decreased Grade 4, treatment-related adverse event",[3]; [8],0 n (%)
same,SAE febrile neutropenia,[3]; all 28 patients,7%
same,SAE pneumonia,[3]; all 28 patients,7%
same,deaths,[3]; all 28 patients,No deaths were reported
same,patients with a treatment-related serious AE,[3]; all 28 patients (4 and 6 mg BID),Nine
same,changes in mean QT interval and QTcF,[3]; combination or maintenance therapy,no changes of clinical importance
same,Cmax,"[1]; oral, 4 mg",0.0975 ± 0.0384 µg/mL
same,Tmax,"[1]; oral, 4 mg, tmax, lenvatinib in plasma, lenvatinib 4 mg BID (n=6) with carboplatin/paclitaxel, median (minimum–maximum)",4.18 h
same,Cmax,"[1]; oral, 6 mg",0.138 ± 0.0353 µg/mL
same,Tmax,"[1]; oral, 6 mg, Median time of maximum concentration (tmax), lenvatinib, across 4 and 6 mg BID groups",4.18 to 4.27 h
same,AUC(0-t),"[1]; oral, 6 mg, mean AUC(0−t), lenvatinib, across 4 and 6 mg BID groups",0.692 to 0.848 µg·h/mL
same,Best response CR,[4]; [6],1 (5) n (%)
same,Best response NE,[4]; [6],1 (5) n (%)
same,Best response PD,[4]; [6],1 (5) n (%)
same,Best response PR,[4]; [6],14 (64) n (%)
same,Best response SD,[4]; [6],5 (23) n (%)
same,ORR (CR+PR),[4]; [6],15 (68) n (%)
same,Median PFS,[4]; 4 mg BID groups with carboplatin/paclitaxel,9.0 months
same,Best response CR,[4]; [8],0 (0) n (%)
same,Best response NE,[4]; [8],2 (33) n (%)
same,Best response PD,[4]; [8],0 (0) n (%)
same,Best response PR,[4]; [8],2 (33) n (%)
same,Best response SD,[4]; [8],2 (33) n (%)
same,ORR (CR+PR),[4]; [8],2 (33) n (%)
same,complete response,[4]; 22 patients at the 4 mg level,5%
same,partial response,[4]; 22 patients at the 4 mg level,64%
same,Best response CR,[4]; Total (n=28),1 (4) n (%)
same,Best response NE,[4]; Total (n=28),3 (11) n (%)
same,Best response PD,[4]; Total (n=28),1 (4) n (%)
same,Best response PR,[4]; Total (n=28),16 (57) n (%)
same,Best response SD,[4]; Total (n=28),7 (25) n (%)
same,ORR (CR+PR),[4]; Total (n=28),17 (61) n (%)
same,Median PFS,[4]; total,9.0 months
same,median duration of response,[4]; total,7.0 months
same,"FGF-2 plasma, observed value",[5]; Cycle 1 day 8 (n=26),17.2 (7–59) pg ml^−1
same,"G-CSF plasma, observed value",[5]; Cycle 1 day 8 (n=26),7.6 (3–27) pg ml^−1
same,"HGF plasma, observed value",[5]; Cycle 1 day 8 (n=26),244.0 (163–353) pg ml^−1
same,"PDGF-B plasma, observed value",[5]; Cycle 1 day 8 (n=26),237.9 (14–2849) pg ml^−1
same,"SCF plasma, observed value",[5]; Cycle 1 day 8 (n=26),101.0 (54–173) pg ml^−1
same,"FGF-2 plasma, observed value",[5]; Cycle 1 day 22 (n=26),16.0 (7–57) pg ml^−1
same,"G-CSF plasma, observed value",[5]; Cycle 1 day 22 (n=26),7.5 (2–17) pg ml^−1
same,"IL-8 plasma, observed value",[5]; Cycle 1 day 22 (n=26),4.4 (3–15) pg ml^−1
same,"SCF plasma, observed value",[5]; Cycle 1 day 22 (n=26),102.9 (43–184) pg ml^−1
same,"SDF1α plasma, observed value",[5]; Cycle 1 day 22 (n=26),76.9 (30–140) pg ml^−1
